Measurements reported in ChEMBL document CHEMBL4130377 (Eur J Med Chem, 2017).
Activity calls are given as the source filed them. The rule behind the calls is not given here.

Assays:
Mus musculus [1] = assay: Body weight lowering effect in ICR mouse assessed as cumulative changes in body weight at 1000 nmol/kg, ip administered every other day for 2 weeks; assay type: functional, organism-based
Glucagon receptor = Glucagon receptor (Homo sapiens, UniProt P47871); assay: Agonist activity at human GCGR expressed in HEK293 cells assessed as increase in cAMP accumulation after 20 mins by HTRF assay; assay type: functional, cell-based
Mus musculus [2] = assay: Anorectic activity in overnight fasted ICR mouse assessed as reduction in cumulative food intake at 1000 nmol/kg, ip measured up to 8 hrs post dose
Mus musculus [3] = assay: Antiobesity activity in diet-induced obese C57Bl/6 mouse model assessed as plasma cholesterol level at 3.48 mg/kg, ip administered every other day for 30 days (reference value: 4.33 +/- […]); assay type: functional, organism-based
Mus musculus [4] = assay: Antiobesity activity in diet-induced obese C57Bl/6 mouse model assessed as serum adiponectin level at 3.48 mg/kg, ip administered every other day for 30 days by ELISA (reference value: 8.9 +/- 0.38 ug/ml); assay type: functional, organism-based
Outline: (§1)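 Male C57Bl/6 mice were fed high-fat diet (60% kcal fat) for 12 weeks; DIO mice were ~38 g at 20 weeks. Dosing was i.p. (10 mL/kg in 0.9% saline) every other day at 9 am for 30 days, with saline controls and low-fat-diet lean mice for reference. Insulin, leptin and adiponectin were measured at study end. n=6-8 per group, means ± SD.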

Mus musculus [5] = assay: Antiobesity activity in diet-induced obese C57Bl/6 mouse model assessed as serum leptin level at 3.48 mg/kg, ip administered every other day for 30 days by ELISA (reference value: 1.9 +/- 0.07 ng/ml); assay type: functional, organism-based; outline: as §1
Mus musculus [6] = assay: Anorectic activity in overnight fasted ICR mouse assessed as reduction in cumulative food intake at 1000 nmol/kg, ip measured at <2 hrs post dose; assay type: functional, organism-based
Mus musculus [7] = assay: Antiobesity activity in diet-induced obese C57Bl/6 mouse model assessed as plasma insulin level at 3.48 mg/kg, ip administered every other day for 30 days by ELISA (reference value: 13.33 +/- […]); assay type: functional, organism-based
Mus musculus [8] = assay: Anorectic activity in overnight fasted ICR mouse assessed as reduction in cumulative food intake at 1000 nmol/kg, ip measured at 2 hrs post dose; assay type: functional, organism-based
Outline: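 Male ICR mice, 9 weeks old, […], then given a single i.p. dose of 1000 nmol/kg in 0.9% saline; saline-injected controls. Mice were returned to home cages with preweighed food, which was reweighed at 0.5, 1, 2, 4, 8 and 24 h. Readout is cumulative food intake, n=6-8 per group.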

Mus musculus [9] = assay: Antiobesity activity in diet-induced obese C57Bl/6 mouse model assessed as plasma triglyceride level at 3.48 mg/kg, ip administered every other day for 30 days (reference value: 0.84 +/- […]); assay type: functional, organism-based

Glucagon receptor, sequence (P47871 whole entry): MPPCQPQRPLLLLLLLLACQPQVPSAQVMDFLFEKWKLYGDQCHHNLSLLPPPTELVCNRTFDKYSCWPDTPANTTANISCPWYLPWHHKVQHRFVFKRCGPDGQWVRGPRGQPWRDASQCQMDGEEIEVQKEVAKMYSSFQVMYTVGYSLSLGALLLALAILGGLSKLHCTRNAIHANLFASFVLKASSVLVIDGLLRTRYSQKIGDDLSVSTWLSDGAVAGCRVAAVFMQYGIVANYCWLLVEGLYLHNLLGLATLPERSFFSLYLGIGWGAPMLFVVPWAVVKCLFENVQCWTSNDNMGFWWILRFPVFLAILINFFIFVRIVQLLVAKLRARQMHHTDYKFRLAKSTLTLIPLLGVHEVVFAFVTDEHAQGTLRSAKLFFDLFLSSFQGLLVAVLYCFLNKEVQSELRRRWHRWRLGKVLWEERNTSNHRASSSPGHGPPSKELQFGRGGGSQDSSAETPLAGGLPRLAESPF

| Compound | Activity (Mus musculus [1]) | EC50 (Glucagon receptor) | Activity (Mus musculus [2]) | Activity (Mus musculus [3]) [mmol/L] | Activity (Mus musculus [4]) [µg/mL] | Activity (Mus musculus [5]) [ng/mL] | Activity (Mus musculus [6]) | Activity (Mus musculus [7]) [ng/mL] | Activity (Mus musculus [8]) | Activity (Mus musculus [9]) [mmol/L] |
| --- | --- | --- | --- | --- | --- | --- | --- | --- | --- | --- |
| CC[C@H](C)[C@H](NC(=O)[C@H](Cc1ccccc1)NC(=O)[C@H](CCC(=O)O)NC(=O)[C@H](CCCCN)NC(=O)[C@H](C)NC(=O)[C@H](C)NC(=O)[C@H](CCC(N)=O)NC(=O)CNC(=O)[C@H](CCC(=O)O)NC(=O)[C@H](CC(C)C)NC(=O)[C@H](Cc1ccc(O)cc1)NC(=O)[C@H](CO)NC(=O)[C@H](CO)NC(=O)[C@@H](NC(=O)[C@H](CC(=O)O)NC(=O)[C@H](CO)NC(=O)[C@@H](NC(=O)[C@H](Cc1ccccc1)NC(=O)[C@@H](NC(=O)CNC(=O)[C@H](CCC(=O)O)NC(=O)[C@H](C)NC(=O)[C@@H](N)Cc1c[nH]cn1)[C@@H](C)O)[C@@H](C)O)C(C)C)C(=O)N[C@@H](C)C(=O)N[C@@H](Cc1c[nH]c2ccccc12)C(=O)N[C@@H](CC(C)C)C(=O)N[C@H](C(=O)N[C@@H](CCCCN)C(=O)NCC(=O)N[C@@H](CCCN=C(N)N)C(=O)NCC(=O)O)C(C)C | inactive | Not Active | Active |  |  |  |  |  |  |  |
| GLUCAGON | inactive |  |  | 5.08 | 12.2 | 1.79 | Active | 8.41 | inactive | 1.19 |
